ChEMBL document CHEMBL1133016, “Opiate aromatic pharmacophore structure-activity relationships in CTAP analogues determined by topographical bias, two-dimensional NMR, and biological activity assays” (J Med Chem, 2000)
pIC50: −log10 of the molar value. Bridge positions count the residues as written; N and C are the ends. Square brackets hold non-standard residues; d marks the D form. Peptide text beside a SMILES is read from it. dTic = O=C(O)[C@H]1Cc2ccccc2CN1; Pen = CC(C)(S)[C@H](N)C(=O)O

Columns and labels:
Cavia porcellus [1] = organism: Cavia porcellus; test: Evaluated for antagonist activity as the rightward fold shift of dose response curve of the known agonist PL-017 in Guinea pig ileum (GPI) at 1 uM concentration of compound; format: functional
Outline: (§1)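 Longitudinal muscle-myenteric plexus strips from nonterminal ileum of male Hartley guinea pigs (250-500 g). Held in Krebs-bicarbonate at 37 °C under 95% O₂/5% CO₂, 1 g resting tension after 15 min unloaded equilibration. Stimulated transmurally at 0.1 Hz, 0.4 ms pulses, supramaximal voltage. Agonist twitch effect read after 3 min incubation; antagonist added 2 min before agonist. Mean ± SEM.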

Cavia porcellus [2] = organism: Cavia porcellus; test: Evaluated for agonist activity as percent inhibition in electrically evoked twitch height in Guinea pig ileum (GPI) at 1 uM concentration of compound; format: functional; outline: as §1
Mus musculus = organism: Mus musculus; test: Evaluated for agonist activity as percent inhibition in electrically evoked twitch height in mouse vas deferens (MVD) at 1 uM concentration of compound; format: functional
Outline: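 Vasa deferentia from male ICR mice (25-40 g), held in magnesium-free Krebs at 37 °C under 95% O₂/5% CO₂. Hung 15 min without tension, then under 0.5 g resting tension. Stimulated transmurally at 0.1 Hz, 2 ms pulses, supramaximal voltage. Twitch inhibition read 3 min after agonist, expressed relative to the pre-dose twitch height. Mean ± SEM.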

Mu-type opioid receptor = Mu-type opioid receptor (Rattus norvegicus, UniProt P33535); test: Binding affinity for rat brain Opioid receptor mu 1
Chain of Mu-type opioid receptor (P33535 whole entry): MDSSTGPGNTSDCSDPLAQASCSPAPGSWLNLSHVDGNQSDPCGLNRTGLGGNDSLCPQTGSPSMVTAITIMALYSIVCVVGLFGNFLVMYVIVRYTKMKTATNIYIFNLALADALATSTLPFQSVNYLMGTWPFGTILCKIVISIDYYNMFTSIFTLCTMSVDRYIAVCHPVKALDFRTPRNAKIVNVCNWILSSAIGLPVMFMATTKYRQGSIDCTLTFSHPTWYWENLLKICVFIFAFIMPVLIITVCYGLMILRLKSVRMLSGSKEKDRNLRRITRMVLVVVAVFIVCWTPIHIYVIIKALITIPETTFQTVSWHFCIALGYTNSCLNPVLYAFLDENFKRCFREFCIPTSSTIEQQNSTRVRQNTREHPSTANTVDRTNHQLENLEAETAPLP
Outline: (§2)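 Whole-brain membranes from adult Sprague-Dawley rats (250-300 g), homogenized at 0 °C in 50 mM Tris-HCl pH 7.4, centrifuged at 48 000g, and preincubated at 25 °C to strip endogenous ligand. Competition run for 3 h at 25 °C in Tris-HCl with BSA, bestatin, bacitracin, captopril and PMSF. Radioligand was [3H][4′-Cl-Phe4]DPDPE 0.75 nM for δ or [3H]DAMGO 1.0 nM for μ, with ≥10 analogue concentrations. Nonspecific binding defined with 10 µM naltrexone; each analogue tested ≥3 times.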

[3] = target: Delta-type opioid receptor (Rattus norvegicus, UniProt P33533); test: Binding affinity for rat brain Opioid receptor delta 1; outline: as §2
Chain of Delta-type opioid receptor (P33533 whole entry): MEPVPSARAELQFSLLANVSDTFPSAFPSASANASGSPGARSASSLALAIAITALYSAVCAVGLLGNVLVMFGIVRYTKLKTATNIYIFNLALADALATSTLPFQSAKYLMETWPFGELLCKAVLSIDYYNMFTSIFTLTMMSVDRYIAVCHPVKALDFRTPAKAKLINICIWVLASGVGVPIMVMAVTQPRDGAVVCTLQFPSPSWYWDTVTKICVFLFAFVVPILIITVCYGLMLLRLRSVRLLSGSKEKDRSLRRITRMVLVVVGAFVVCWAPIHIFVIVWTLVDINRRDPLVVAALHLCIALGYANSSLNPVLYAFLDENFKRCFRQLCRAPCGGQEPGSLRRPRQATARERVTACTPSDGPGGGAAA

Cavia porcellus [4] = organism: Cavia porcellus; test: Evaluated for antagonist activity as the rightward fold shift of dose response curve of the known agonist PL-017 in Guinea pig ileum (GPI). 1-fold indicates no change in the dose response curve; format: functional; outline: as §1

Structure (SMILES) | PL-017 shift (Cavia porcellus [1]) | inhibition at 1 µM (Cavia porcellus [2]) | inhibition at 1 µM (Mus musculus) | pIC50 (Mu-type opioid receptor) | pIC50 [3] | PL-017 shift (Cavia porcellus [4])
C[C@@H](O)[C@H](NC(=O)[C@H]1NC(=O)[C@H]([C@@H](C)O)NC(=O)[C@H](CCCNC(=N)N)NC(=O)[C@@H](Cc2c[nH]c3ccccc23)NC(=O)[C@H](Cc2ccc(O)cc2)NC(=O)[C@@H](NC(=O)[C@H](N)Cc2ccccc2)CSSC1(C)C)C(N)=O | 55 | 4% | 17% | – | – | –
C[C@@H](O)[C@H](NC(=O)[C@H]1NC(=O)[C@H]([C@@H](C)O)NC(=O)[C@H](CCCN=C(N)N)NC(=O)[C@@H](Cc2c[nH]c3ccccc23)NC(=O)[C@H](Cc2ccc(O)cc2)NC(=O)[C@@H](NC(=O)[C@H](N)[C@@H](C)c2ccccc2)CSSC1(C)C)C(N)=O [listing 1 of 2 here] | – | – | – | 7.68 | 5.88 | –
C[C@@H](O)[C@H](NC(=O)[C@H]1NC(=O)[C@H]([C@@H](C)O)NC(=O)[C@H](CCCN=C(N)N)NC(=O)[C@@H](Cc2c[nH]c3ccccc23)NC(=O)[C@H](Cc2ccc(O)cc2)NC(=O)[C@@H](NC(=O)[C@H](N)[C@@H](C)c2ccccc2)CSSC1(C)C)C(N)=O [listing 2 of 2 here] | 15 | 0% | 8% | – | – | –
C[C@H](c1ccccc1)[C@@H](N)C(=O)N[C@H]1CSSC(C)(C)[C@@H](C(=O)N[C@H](C(N)=O)[C@@H](C)O)NC(=O)[C@H]([C@@H](C)O)NC(=O)[C@H](CCCN=C(N)N)NC(=O)[C@@H](Cc2c[nH]c3ccccc23)NC(=O)[C@H](Cc2ccc(O)cc2)NC1=O [listing 1 of 2 here] | – | – | – | 7.70 | 5.92 | –
C[C@H](c1ccccc1)[C@@H](N)C(=O)N[C@H]1CSSC(C)(C)[C@@H](C(=O)N[C@H](C(N)=O)[C@@H](C)O)NC(=O)[C@H]([C@@H](C)O)NC(=O)[C@H](CCCN=C(N)N)NC(=O)[C@@H](Cc2c[nH]c3ccccc23)NC(=O)[C@H](Cc2ccc(O)cc2)NC1=O [listing 2 of 2 here] | 19 | 0% | 34% | – | – | –
C[C@H](c1c[nH]c2ccccc12)[C@H](N)C(=O)N[C@H]1CSSC(C)(C)[C@@H](C(=O)N[C@H](C(N)=O)[C@@H](C)O)NC(=O)[C@H]([C@@H](C)O)NC(=O)[C@H](CCCNC(=N)N)NC(=O)[C@@H](Cc2c[nH]c3ccccc23)NC(=O)[C@H](Cc2ccc(O)cc2)NC1=O | – | – | – | 5.47 | 5.13 | –
C[C@H](c1c[nH]c2ccccc12)[C@H](N)C(=O)N[C@H]1CSSC(C)(C)[C@@H](C(=O)N[C@H](C(N)=O)[C@@H](C)O)NC(=O)[C@H]([C@@H](C)O)NC(=O)[C@H](CCCN=C(N)N)NC(=O)[C@@H](Cc2c[nH]c3ccccc23)NC(=O)[C@H](Cc2ccc(O)cc2)NC1=O | 1 | 0% | 0% | – | – | –
C[C@@H](O)[C@H](NC(=O)[C@H]1NC(=O)[C@H]([C@@H](C)O)NC(=O)[C@H](CCCN=C(N)N)NC(=O)[C@@H](Cc2c[nH]c3ccccc23)NC(=O)[C@H](Cc2ccc(O)cc2)NC(=O)[C@@H](NC(=O)[C@H](N)Cc2c[nH]c3ccccc23)CSSC1(C)C)C(N)=O [listing 1 of 2 here] | – | – | – | 8.86 | 5.45 | –
C[C@@H](O)[C@H](NC(=O)[C@H]1NC(=O)[C@H]([C@@H](C)O)NC(=O)[C@H](CCCN=C(N)N)NC(=O)[C@@H](Cc2c[nH]c3ccccc23)NC(=O)[C@H](Cc2ccc(O)cc2)NC(=O)[C@@H](NC(=O)[C@H](N)Cc2c[nH]c3ccccc23)CSSC1(C)C)C(N)=O [listing 2 of 2 here] | 1 | 43% | 13.6% | – | – | –
C[C@@H](O)[C@H](NC(=O)[C@H]1NC(=O)[C@H]([C@@H](C)O)NC(=O)[C@H](CCCNC(=N)N)NC(=O)[C@@H](Cc2c[nH]c3ccccc23)NC(=O)[C@H](Cc2ccc(O)cc2)NC(=O)[C@@H](NC(=O)[C@@H](N)[C@@H](C)c2ccccc2)CSSC1(C)C)C(N)=O | – | – | – | 5.82 | < 4.82 | –
C[C@@H](O)[C@H](NC(=O)[C@H]1NC(=O)[C@H]([C@@H](C)O)NC(=O)[C@H](CCCN=C(N)N)NC(=O)[C@@H](Cc2c[nH]c3ccccc23)NC(=O)[C@H](Cc2ccc(O)cc2)NC(=O)[C@@H](NC(=O)[C@@H](N)[C@@H](C)c2ccccc2)CSSC1(C)C)C(N)=O | 1 | 0% | 35% | – | – | –
C[C@@H](O)[C@H](NC(=O)[C@H]1NC(=O)[C@H]([C@@H](C)O)NC(=O)[C@H](CCCN=C(N)N)NC(=O)[C@@H](Cc2c[nH]c3ccccc23)NC(=O)[C@H](Cc2ccc(O)cc2)NC(=O)[C@@H](NC(=O)[C@H]2Cc3c([nH]c4ccccc34)CN2)CSSC1(C)C)C(N)=O [listing 1 of 2 here] | – | – | – | 6.76 | 6.68 | –
C[C@@H](O)[C@H](NC(=O)[C@H]1NC(=O)[C@H]([C@@H](C)O)NC(=O)[C@H](CCCN=C(N)N)NC(=O)[C@@H](Cc2c[nH]c3ccccc23)NC(=O)[C@H](Cc2ccc(O)cc2)NC(=O)[C@@H](NC(=O)[C@H]2Cc3c([nH]c4ccccc34)CN2)CSSC1(C)C)C(N)=O [listing 2 of 2 here] | 1.2 | 18% | – | – | – | –
C[C@H](c1ccccc1)[C@H](N)C(=O)N[C@H]1CSSC(C)(C)[C@@H](C(=O)N[C@H](C(N)=O)[C@@H](C)O)NC(=O)[C@H]([C@@H](C)O)NC(=O)[C@H](CCCN=C(N)N)NC(=O)[C@@H](Cc2c[nH]c3ccccc23)NC(=O)[C@H](Cc2ccc(O)cc2)NC1=O [listing 1 of 2 here] | – | – | – | 5.27 | 4.88 | –
C[C@H](c1ccccc1)[C@H](N)C(=O)N[C@H]1CSSC(C)(C)[C@@H](C(=O)N[C@H](C(N)=O)[C@@H](C)O)NC(=O)[C@H]([C@@H](C)O)NC(=O)[C@H](CCCN=C(N)N)NC(=O)[C@@H](Cc2c[nH]c3ccccc23)NC(=O)[C@H](Cc2ccc(O)cc2)NC1=O [listing 2 of 2 here] | – | 13% | 0% | – | – | 1
C[C@@H](O)[C@H](NC(=O)[C@H]1NC(=O)[C@H]([C@@H](C)O)NC(=O)[C@H](CCCNC(=N)N)NC(=O)[C@@H](Cc2c[nH]c3ccccc23)NC(=O)[C@H](Cc2ccc(O)cc2)NC(=O)[C@@H](NC(=O)[C@H](N)[C@@H](C)c2c[nH]c3ccccc23)CSSC1(C)C)C(N)=O | – | – | – | 7.92 | 5.13 | –
C[C@@H](O)[C@H](NC(=O)[C@H]1NC(=O)[C@H]([C@@H](C)O)NC(=O)[C@H](CCCN=C(N)N)NC(=O)[C@@H](Cc2c[nH]c3ccccc23)NC(=O)[C@H](Cc2ccc(O)cc2)NC(=O)[C@@H](NC(=O)[C@H](N)[C@@H](C)c2c[nH]c3ccccc23)CSSC1(C)C)C(N)=O | 68 | 0% | 0% | – | – | –
C[C@H](c1c[nH]c2ccccc12)[C@@H](N)C(=O)N[C@H]1CSSC(C)(C)[C@@H](C(=O)N[C@H](C(N)=O)[C@@H](C)O)NC(=O)[C@H]([C@@H](C)O)NC(=O)[C@H](CCCNC(=N)N)NC(=O)[C@@H](Cc2c[nH]c3ccccc23)NC(=O)[C@H](Cc2ccc(O)cc2)NC1=O | – | – | – | 7.73 | 5.44 | –
C[C@H](c1c[nH]c2ccccc12)[C@@H](N)C(=O)N[C@H]1CSSC(C)(C)[C@@H](C(=O)N[C@H](C(N)=O)[C@@H](C)O)NC(=O)[C@H]([C@@H](C)O)NC(=O)[C@H](CCCN=C(N)N)NC(=O)[C@@H](Cc2c[nH]c3ccccc23)NC(=O)[C@H](Cc2ccc(O)cc2)NC1=O | 39 | 0% | 3.7% | – | – | –
C[C@@H](O)[C@H](NC(=O)[C@H]1NC(=O)[C@H]([C@@H](C)O)NC(=O)[C@H](CCCNC(=N)N)NC(=O)[C@@H](Cc2c[nH]c3ccccc23)NC(=O)[C@H](Cc2ccc(O)cc2)NC(=O)[C@@H](NC(=O)[C@@H](N)[C@@H](C)c2c[nH]c3ccccc23)CSSC1(C)C)C(N)=O | – | – | – | 5.87 | 5.04 | –
C[C@@H](O)[C@H](NC(=O)[C@H]1NC(=O)[C@H]([C@@H](C)O)NC(=O)[C@H](CCCN=C(N)N)NC(=O)[C@@H](Cc2c[nH]c3ccccc23)NC(=O)[C@H](Cc2ccc(O)cc2)NC(=O)[C@@H](NC(=O)[C@@H](N)[C@@H](C)c2c[nH]c3ccccc23)CSSC1(C)C)C(N)=O | 2.6 | 0% | 0% | – | – | –
C[C@@H](O)[C@H](NC(=O)[C@H]1NC(=O)[C@H]([C@@H](C)O)NC(=O)[C@H](CCCN=C(N)N)NC(=O)[C@@H](Cc2c[nH]c3ccccc23)NC(=O)[C@H](Cc2ccc(O)cc2)NC(=O)[C@@H](NC(=O)[C@H]2Cc3ccccc3CN2)CSSC1(C)C)C(N)=O (H-[dTic]CY[dW]RT[Pen]T-NH2; disulfide 2-7) | 60 | 1% | 10% | – | – | –
